The test system of experiment [1] is SK-OV-3. The experiment in a line: Induction of apoptosis in human SKOV3 cells assessed as apoptotic cells at 5 ug/mL after 24 hrs by annexin V/propidium iodide-based flow cytometry. It is filed as functional. The essentials:
(§1)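 SKOV-3 or HT-29 cells (1-5 × 10^6 cells/mL) were incubated with 0, 5 or 10 μg/mL compound for 24 h. They were then washed and stained with EGFP-Annexin V/PI and analysed immediately by flow cytometry. Annexin V+/PI− cells were scored as apoptotic; PI-permeant cells were scored as necrotic.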
A general note: In flow cytometry, cells or beads pass a laser one at a time.

The test system of experiment [2] is HT-29. The experiment in a line: Induction of apoptosis in human HT-29 cells assessed as morphological changes at 0.25 ug/mL after 24 hrs by immunostaining. It is filed as functional, cell-based. In outline: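 SKOV3 and HT-29 cells were treated with 0.25 or 5 μg/mL for 24 h. Cell morphology was assessed by microscopy after fixation in 4% formaldehyde and Hoechst 33342 staining (10 μg/mL), against an untreated control.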

In experiment [3] the target is T1, DNA topoisomerase 1 (Homo sapiens) (UniProt P11387).
T1 sequence (whole entry): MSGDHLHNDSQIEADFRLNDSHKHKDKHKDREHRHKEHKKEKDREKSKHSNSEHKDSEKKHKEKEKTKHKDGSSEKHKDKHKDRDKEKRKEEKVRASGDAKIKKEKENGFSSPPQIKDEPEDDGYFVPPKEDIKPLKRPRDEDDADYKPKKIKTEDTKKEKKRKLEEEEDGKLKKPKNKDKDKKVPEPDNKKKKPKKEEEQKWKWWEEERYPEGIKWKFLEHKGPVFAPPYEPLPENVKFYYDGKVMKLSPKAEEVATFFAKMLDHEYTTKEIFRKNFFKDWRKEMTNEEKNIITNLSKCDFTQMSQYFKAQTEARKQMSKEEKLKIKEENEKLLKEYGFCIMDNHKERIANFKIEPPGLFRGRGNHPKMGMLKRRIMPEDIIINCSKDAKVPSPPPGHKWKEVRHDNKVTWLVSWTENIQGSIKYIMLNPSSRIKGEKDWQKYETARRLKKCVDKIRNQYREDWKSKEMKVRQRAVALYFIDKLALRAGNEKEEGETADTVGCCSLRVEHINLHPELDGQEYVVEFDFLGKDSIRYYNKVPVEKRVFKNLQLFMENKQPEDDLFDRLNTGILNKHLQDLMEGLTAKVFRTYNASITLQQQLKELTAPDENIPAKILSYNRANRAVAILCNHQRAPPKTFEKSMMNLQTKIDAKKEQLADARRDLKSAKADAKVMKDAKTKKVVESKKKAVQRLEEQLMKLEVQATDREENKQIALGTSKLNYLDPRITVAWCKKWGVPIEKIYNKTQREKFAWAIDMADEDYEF
The experiment in a line: Induction of human recombinant topoisomerase 1-mediated cleavage of 32P-labeled linearized pRYG plasmid DNA at 25 uM after 30 mins by agarose gel electrophoresis. In outline:
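Recombinant human Top I was incubated with HindIII-linearised pRYG plasmid, 3'-end-labelled with [α-32P]dCTP by Klenow fill-in (about 100000 cpm per reaction). Reactions were stopped with SDS and proteinase K at 45 °C, alkali-denatured, run on a 1% agarose gel and autoradiographed.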

The test system of experiment [4] is HT-29. The experiment is described as follows: Induction of apoptosis in human HT-29 cells assessed as apoptotic cells at 10 ug/mL after 24 hrs by annexin V/propidium iodide-based flow cytometry. It is filed as functional. The essentials: as §1
The next experiment concerns MCF7. The experiment is described as follows: Cytotoxicity against estrogen receptor-positive human MCF7 cells expressing wild type p53 after 48 hrs by SRB assay. It is filed as functional, cell-based. The conditions noted are these: MCF7, 48 h. The essentials:
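Cell lines came from CCRC, Taiwan. Cells were seeded at about 5 × 10^3 per well and left overnight. They were then given serum-free medium containing 0-10 μM compound (0.08-10 μM serial dilutions) for 48 h at 37 °C. Cells were fixed with TCA (10% final), stained with SRB (0.4% final), and the dye was dissolved in 10 mM Tris with A515 read. IC50 was taken from a fitted log concentration-response curve.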

The subject of experiment [5] is SK-OV-3. The experiment is described as follows: Cytotoxicity against human SKOV3 cells after 48 hrs by MTT assay. It is filed as functional, cell-based. The conditions noted are these: SK-OV-3, 48 h. In outline:
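Cells were seeded at about 5 × 10^3 per well, then given serum-free medium containing 0-10 μM test compound for 48 h at 37 °C. MTT was added at 0.5 mg/mL final for 4 h at 37 °C. Formazan was dissolved in DMSO and OD570 read. IC50 values (50% cell death) came from a fitted log concentration-response curve.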
On the technique in general: Tetrazolium dyes change colour on reduction, which living cells bring about.

Converted amounts (≈) assume the structure as drawn. The source made the active and inactive calls. The rule behind the calls is not given here.

The term GI50 denotes the concentration giving 50% growth inhibition. Higher therefore signals lower sensitivity of the cells. As a reminder, the IC50 is the concentration needed to halve the response being measured. A higher IC50 goes with a need for much substance.

In the case of `CCn1cc(-c2nc3ccc([N+](=O)[O-])cc3o2)c(=O)c2cc(F)c(N3CCNC(C)C3)c(F)c21` (configuration not stated), the Activity in the experiment with SK-OV-3 [1] came out at 7.4%; with HT-29 [4], 35.9%. In addition, the outcome (with HT-29 [2]; in experiment [3]) was Active. For the same compound, the GI50 in the experiment with MCF7 was 3 µM. For the same compound, the IC50 in the experiment on MCF7 stood at 6.8 µM; with SK-OV-3 [5], 0.55 µg/mL (≈ 1.17 µM).

Source of the values: ChEMBL document CHEMBL1153527, “Discovery of a novel series of quinolone and naphthyridine derivatives as potential topoisomerase I inhibitors by scaffold modification” (J Med Chem, 2009).
